Key:
Hippocampus [1] = test: In vivo displacement of [3H]Ketanserin from 5HT2A receptor in Sprague-Dawley rat hippocampus CA3 region at 13.75 mg/kg, ip qd for 28 days by autoradiography relative to control; format: functional; settings: route intraperitoneal
In short: (§1)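 Rats (male Sprague-Dawley, N = 8/group) given daily ip injections for 28 days versus vehicle. Brain sections preincubated 1 h RT in 50 mM Tris-HCl pH 7.7, then 1 h RT with 3.0 nM [3H]ketanserin plus 1 μM prazosin and 100 nM tetrabenazine. Nonspecific: 1 μM methysergide. Washes 2 × 30 min ice-cold. Readout fmol/mg tissue as % of control, mean ± SEM.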

[2] = In vivo displacement of [3H]SCH-23390 from dopamine D1 receptor in Sprague-Dawley rat medial-prefrontal cortex at 13.75 mg/kg, ip qd for 28 days by autoradiography relative to control; format: functional; settings: route intraperitoneal
In short: (§2)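 Forebrain sections from male Sprague-Dawley rats (N = 8/group) after 28 days of daily ip injections versus vehicle. Incubation 1 h RT in 50 mM Tris-HCl pH 7.4, 120 mM NaCl, 5 mM KCl, 2 mM CaCl2, 1 mM MgCl2 with 1 nM [3H]SCH-23390 and 100 nM ketanserin. Nonspecific: 1 μM cis-flupenthixol. Saturating conditions; fmol/mg tissue, % of control.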

[3] = In vivo displacement of [3H]Ketanserin from 5HT2A receptor in Sprague-Dawley rat nucleus accumbens at 13.75 mg/kg, ip qd for 28 days by autoradiography relative to control; format: functional; settings: route intraperitoneal; in short: as §1
[4] = target: T1, Serotonin 1a (5-HT1a) receptor/Adrenergic receptor alpha-1 (Rattus norvegicus) (UniProt P15823+P23944+P43140+P19327); test: In vivo displacement of [3H]8-OH-DPAT from 5HT1A receptor in Sprague-Dawley rat nucleus accumbens at 13.75 mg/kg, ip qd for 28 days by autoradiography relative to control; format: functional, organism-based; design: dose 13.75 mg/kg
In short: (§3)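 Male Sprague-Dawley rats (200−225 g, N = 8/group) dosed ip once daily for 28 days, vehicle controls, decapitated; 10 μm frozen coronal sections. Preincubation 1 h RT in 50 mM Tris-HCl pH 7.6, 0.1% ascorbic acid, 4 mM CaCl2, 10 μM pargyline; then 1 h RT with 2.0 nM [3H]8-OH-DPAT. Nonspecific: 1 μM 5-HT. Saturating conditions; binding in fmol/mg tissue, % of control, mean ± SEM.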

[5] = target: D(2) dopamine receptor (Rattus norvegicus) (UniProt P61169); test: In vivo displacement of [3H]Nemonapride from dopamine D2 receptor in Sprague-Dawley rat entorhinal cortex at 13.75 mg/kg, ip qd for 28 days by autoradiography relative to control; format: functional, organism-based; design: dose 13.75 mg/kg
In short: (§4)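 Male Sprague-Dawley rats, N = 8/group, daily ip dosing for 28 days with vehicle controls; cryostat sections (10 μm) preincubated 1 h RT. Incubation 1 h RT in 50 mM Tris-HCl pH 7.4, 120 mM NaCl, 5 mM KCl, 2 mM CaCl2, 1 mM MgCl2 with 1 nM [3H]nemonapride, 0.5 μM DTG, 0.1 μM pindolol. Nonspecific: 10 μM S(−)-sulpiride. Values fmol/mg tissue, % of control.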

[6] = In vivo displacement of [3H]Nemonapride from dopamine D4 receptor in Sprague-Dawley rat dorsolateral frontal cortex at 13.75 mg/kg, ip qd for 28 days by autoradiography relative to control; format: functional; settings: route intraperitoneal
Caudate-putamen [7] = test: In vivo displacement of [3H]Nemonapride from dopamine D4 receptor in Sprague-Dawley rat lateral part of caudate putamen at 13.75 mg/kg, ip qd for 28 days by autoradiography relative to control; format: functional; settings: route intraperitoneal
Caudate-putamen [8] = test: In vivo displacement of [3H]SCH-23390 from dopamine D1 receptor in Sprague-Dawley rat medial part of caudate putamen at 13.75 mg/kg, ip qd for 28 days by autoradiography relative to control; format: functional; settings: route intraperitoneal; in short: as §2
Hippocampus [9] = test: In vivo displacement of [3H]Nemonapride from dopamine D2 receptor in Sprague-Dawley rat hippocampus at 13.75 mg/kg, ip qd for 28 days by autoradiography relative to control; format: functional; settings: route intraperitoneal; in short: as §4
[10] = target: 5-hydroxytryptamine receptor 2A (Homo sapiens, UniProt P28223); test: Displacement of [3H]ketanserin from human recombinant 5HT2A receptor expressed in CHO cells after 60 mins by liquid scintillation counting; format: cell-based
Caudate-putamen [11] = test: In vivo displacement of [3H]SCH-23390 from dopamine D1 receptor in Sprague-Dawley rat lateral part of caudate putamen at 13.75 mg/kg, ip qd for 28 days by autoradiography relative to control; format: functional; settings: route intraperitoneal; in short: as §2
Caudate-putamen [12] = test: In vivo displacement of [3H]Ketanserin from 5HT2A receptor in Sprague-Dawley rat medial part of caudate putamen at 13.75 mg/kg, ip qd for 28 days by autoradiography relative to control; format: functional; settings: route intraperitoneal; in short: as §1
Hippocampus [13] = test: In vivo displacement of [3H]SCH-23390 from dopamine D1 receptor in Sprague-Dawley rat hippocampus at 13.75 mg/kg, ip qd for 28 days by autoradiography relative to control; format: functional; settings: route intraperitoneal; in short: as §2
[14] = In vivo displacement of [3H]Ketanserin from 5HT2A receptor in Sprague-Dawley rat entorhinal cortex at 13.75 mg/kg, ip qd for 28 days by autoradiography relative to control; format: functional; settings: route intraperitoneal; in short: as §1
Hippocampus [15] = test: In vivo displacement of [3H]8-OH-DPAT from 5HT1A receptor in Sprague-Dawley rat hippocampus CA3 region at 13.75 mg/kg, ip qd for 28 days by autoradiography relative to control; format: functional; settings: route intraperitoneal; in short: as §3
Caudate-putamen [16] = test: In vivo displacement of [3H]8-OH-DPAT from 5HT1A receptor in Sprague-Dawley rat medial part of caudate putamen at 13.75 mg/kg, ip qd for 28 days by autoradiography relative to control; format: functional; settings: route intraperitoneal; in short: as §3
[17] = In vivo displacement of [3H]Nemonapride from dopamine D4 receptor in Sprague-Dawley rat nucleus accumbens at 13.75 mg/kg, ip qd for 28 days by autoradiography relative to control; format: functional; settings: route intraperitoneal
Caudate-putamen [18] = test: In vivo displacement of [3H]Nemonapride from dopamine D2 receptor in Sprague-Dawley rat medial of caudate putamen at 13.75 mg/kg, ip qd for 28 days by autoradiography relative to control; format: functional; settings: route intraperitoneal; in short: as §4
[19] = target: D(2) dopamine receptor (Rattus norvegicus) (UniProt P61169); test: In vivo displacement of [3H]Nemonapride from dopamine D2 receptor in Sprague-Dawley rat dorsolateral frontal cortex at 13.75 mg/kg, ip qd for 28 days by autoradiography relative to control; format: functional, organism-based; design: dose 13.75 mg/kg; in short: as §4
[20] = In vivo displacement of [3H]Nemonapride from dopamine D4 receptor in Sprague-Dawley rat medial-prefrontal cortex at 13.75 mg/kg, ip qd for 28 days by autoradiography relative to control; format: functional; settings: route intraperitoneal
Caudate-putamen [21] = test: In vivo displacement of [3H]Nemonapride from dopamine D2 receptor in Sprague-Dawley rat lateral of caudate putamen at 13.75 mg/kg, ip qd for 28 days by autoradiography relative to control; format: functional; settings: route intraperitoneal; in short: as §4
[22] = target: T1, Serotonin 1a (5-HT1a) receptor/Adrenergic receptor alpha-1 (Rattus norvegicus); test: In vivo displacement of [3H]8-OH-DPAT from 5HT1A receptor in Sprague-Dawley rat entorhinal cortex at 13.75 mg/kg, ip qd for 28 days by autoradiography relative to control; format: functional, organism-based; design: dose 13.75 mg/kg; in short: as §3

Chain of D(2) dopamine receptor (Rattus norvegicus) (P61169 whole entry): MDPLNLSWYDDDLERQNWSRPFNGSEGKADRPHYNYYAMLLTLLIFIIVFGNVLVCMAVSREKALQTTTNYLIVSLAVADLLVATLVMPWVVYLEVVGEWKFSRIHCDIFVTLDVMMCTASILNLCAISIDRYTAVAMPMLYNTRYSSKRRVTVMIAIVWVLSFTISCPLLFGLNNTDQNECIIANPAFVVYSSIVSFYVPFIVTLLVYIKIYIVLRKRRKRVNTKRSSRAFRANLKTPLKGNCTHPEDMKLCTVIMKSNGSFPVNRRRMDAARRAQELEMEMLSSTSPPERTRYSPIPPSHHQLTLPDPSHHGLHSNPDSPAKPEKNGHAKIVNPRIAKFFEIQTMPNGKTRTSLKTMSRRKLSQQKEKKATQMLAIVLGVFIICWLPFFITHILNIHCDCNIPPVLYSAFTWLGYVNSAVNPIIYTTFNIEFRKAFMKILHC
Chain of 5-hydroxytryptamine receptor 2A (P28223 whole entry): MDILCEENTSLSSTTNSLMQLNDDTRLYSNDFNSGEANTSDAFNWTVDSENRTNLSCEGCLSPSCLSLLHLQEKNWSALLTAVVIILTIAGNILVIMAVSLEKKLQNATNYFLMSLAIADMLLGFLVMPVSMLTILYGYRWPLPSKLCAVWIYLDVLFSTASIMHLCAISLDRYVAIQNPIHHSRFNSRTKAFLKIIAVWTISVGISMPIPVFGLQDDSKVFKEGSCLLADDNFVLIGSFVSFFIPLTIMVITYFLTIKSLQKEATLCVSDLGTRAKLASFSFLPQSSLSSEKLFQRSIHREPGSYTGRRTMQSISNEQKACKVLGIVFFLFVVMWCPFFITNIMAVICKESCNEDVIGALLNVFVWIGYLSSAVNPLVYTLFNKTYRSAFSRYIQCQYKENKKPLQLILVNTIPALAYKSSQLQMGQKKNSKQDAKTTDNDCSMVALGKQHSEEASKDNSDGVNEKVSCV

Which inhibition in vivo at 13.75 mg/kg (Hippocampus [1]) does the source give for `Clc1ccc2c(c1)N=C(N1CCNCC1)c1cccnc1O2` here?
The inhibition in vivo at 13.75 mg/kg was 92%.

What about the inhibition in vivo at 13.75 mg/kg [2] of the same compound?
The inhibition in vivo at 13.75 mg/kg was 97%.

And the inhibition in vivo at 13.75 mg/kg [3]?
The inhibition in vivo at 13.75 mg/kg was 98%.

What about the inhibition [4] of the same compound?
The inhibition was 88%.

And the inhibition [5]?
Its inhibition is 96%.

What about the inhibition in vivo at 13.75 mg/kg [6] of the same compound?
Its inhibition in vivo at 13.75 mg/kg is 108%.

And the inhibition in vivo at 13.75 mg/kg (Caudate-putamen [7])?
The inhibition in vivo at 13.75 mg/kg was 152%.

And the inhibition in vivo at 13.75 mg/kg (Caudate-putamen [8])?
Its inhibition in vivo at 13.75 mg/kg is 131%.

What about the inhibition in vivo at 13.75 mg/kg (Hippocampus [9]) of the same compound?
Its inhibition in vivo at 13.75 mg/kg is 134%.

What about the Ki [10] of the same compound?
Its Ki is 131 nM.

What about the inhibition in vivo at 13.75 mg/kg (Caudate-putamen [11]) of the same compound?
Its inhibition in vivo at 13.75 mg/kg is 132%.

What about the inhibition in vivo at 13.75 mg/kg (Caudate-putamen [12]) of the same compound?
Its inhibition in vivo at 13.75 mg/kg is 87%.

And the inhibition in vivo at 13.75 mg/kg (Hippocampus [13])?
The inhibition in vivo at 13.75 mg/kg was 105%.

What about the inhibition in vivo at 13.75 mg/kg [14] of the same compound?
Its inhibition in vivo at 13.75 mg/kg is 90%.

And the inhibition in vivo at 13.75 mg/kg (Hippocampus [15])?
The inhibition in vivo at 13.75 mg/kg was 105%.

And the inhibition in vivo at 13.75 mg/kg (Caudate-putamen [16])?
The inhibition in vivo at 13.75 mg/kg was 87%.

What about the inhibition in vivo at 13.75 mg/kg [17] of the same compound?
Its inhibition in vivo at 13.75 mg/kg is 178%.

What about the inhibition in vivo at 13.75 mg/kg (Caudate-putamen [18]) of the same compound?
Its inhibition in vivo at 13.75 mg/kg is 110%.

And the inhibition [19]?
The inhibition was 103%.

What about the inhibition in vivo at 13.75 mg/kg [20] of the same compound?
Its inhibition in vivo at 13.75 mg/kg is 110%.

And the inhibition in vivo at 13.75 mg/kg (Caudate-putamen [21])?
Its inhibition in vivo at 13.75 mg/kg is 98%.

What about the inhibition [22] of the same compound?
The inhibition was 103%.

Reference: ChEMBL document CHEMBL2021876, “New pyridobenzoxazepine derivatives derived from 5-(4-methylpiperazin-1-yl)-8-chloro-pyrido[2,3-b][1,5]benzoxazepine (JL13): chemical synthesis and pharmacological evaluation” (J Med Chem, 2012)
